Results as given in ChEMBL document CHEMBL4411328, “Synthesis and Structural/Functional Characterization of Selective M14 Metallocarboxypeptidase Inhibitors Based on Phosphinic Pseudopeptide Scaffold: Implications on the Design of Specific Optical Probes” (J Med Chem, 2019).
The source made the active and inactive calls. No cut-off for these calls is given here.

Experiments:
Carboxypeptidase A4 = target: T1, Carboxypeptidase A4 (Homo sapiens, UniProt Q9UI42); assay: Inhibition of human CPA4 using AAFP as substrate preincubated for 45 mins to 2 hrs measured at 30 sec intervals for 15 mins by UV/vis-spectrophotometry
T1 sequence (Q9UI42 whole entry): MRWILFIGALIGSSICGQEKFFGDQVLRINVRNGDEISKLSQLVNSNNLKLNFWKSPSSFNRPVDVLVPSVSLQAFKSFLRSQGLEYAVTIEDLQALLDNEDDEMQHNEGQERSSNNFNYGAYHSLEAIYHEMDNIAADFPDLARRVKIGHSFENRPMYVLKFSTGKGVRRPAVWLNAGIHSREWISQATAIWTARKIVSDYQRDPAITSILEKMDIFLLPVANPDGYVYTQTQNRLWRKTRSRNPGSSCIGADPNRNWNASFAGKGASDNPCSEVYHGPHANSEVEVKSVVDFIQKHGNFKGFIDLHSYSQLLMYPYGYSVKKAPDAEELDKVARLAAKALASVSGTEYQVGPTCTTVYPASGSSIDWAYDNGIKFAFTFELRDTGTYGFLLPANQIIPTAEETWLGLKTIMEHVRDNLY
Method in brief: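 Enzyme was hCPA4 at 4.3x10-8 M, with 1.0x10-4 M AAFP and detection at 355 nm. Inhibitor and enzyme were preincubated 45 min at 37 °C, then initial velocities were taken over 15 min (30 sec reads), in triplicate. Kiapp was obtained from the tight-binding fit.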

[1] = target: T2, Carboxypeptidase D (Homo sapiens) (UniProt O75976); assay: Inhibition of human CPD at 1 nM to 1 mM using AAFA as substrate preincubated for 45 mins to 2 hrs measured at 30 sec intervals for 15 mins by UV/vis-spectrophotometry
T2 sequence (whole entry): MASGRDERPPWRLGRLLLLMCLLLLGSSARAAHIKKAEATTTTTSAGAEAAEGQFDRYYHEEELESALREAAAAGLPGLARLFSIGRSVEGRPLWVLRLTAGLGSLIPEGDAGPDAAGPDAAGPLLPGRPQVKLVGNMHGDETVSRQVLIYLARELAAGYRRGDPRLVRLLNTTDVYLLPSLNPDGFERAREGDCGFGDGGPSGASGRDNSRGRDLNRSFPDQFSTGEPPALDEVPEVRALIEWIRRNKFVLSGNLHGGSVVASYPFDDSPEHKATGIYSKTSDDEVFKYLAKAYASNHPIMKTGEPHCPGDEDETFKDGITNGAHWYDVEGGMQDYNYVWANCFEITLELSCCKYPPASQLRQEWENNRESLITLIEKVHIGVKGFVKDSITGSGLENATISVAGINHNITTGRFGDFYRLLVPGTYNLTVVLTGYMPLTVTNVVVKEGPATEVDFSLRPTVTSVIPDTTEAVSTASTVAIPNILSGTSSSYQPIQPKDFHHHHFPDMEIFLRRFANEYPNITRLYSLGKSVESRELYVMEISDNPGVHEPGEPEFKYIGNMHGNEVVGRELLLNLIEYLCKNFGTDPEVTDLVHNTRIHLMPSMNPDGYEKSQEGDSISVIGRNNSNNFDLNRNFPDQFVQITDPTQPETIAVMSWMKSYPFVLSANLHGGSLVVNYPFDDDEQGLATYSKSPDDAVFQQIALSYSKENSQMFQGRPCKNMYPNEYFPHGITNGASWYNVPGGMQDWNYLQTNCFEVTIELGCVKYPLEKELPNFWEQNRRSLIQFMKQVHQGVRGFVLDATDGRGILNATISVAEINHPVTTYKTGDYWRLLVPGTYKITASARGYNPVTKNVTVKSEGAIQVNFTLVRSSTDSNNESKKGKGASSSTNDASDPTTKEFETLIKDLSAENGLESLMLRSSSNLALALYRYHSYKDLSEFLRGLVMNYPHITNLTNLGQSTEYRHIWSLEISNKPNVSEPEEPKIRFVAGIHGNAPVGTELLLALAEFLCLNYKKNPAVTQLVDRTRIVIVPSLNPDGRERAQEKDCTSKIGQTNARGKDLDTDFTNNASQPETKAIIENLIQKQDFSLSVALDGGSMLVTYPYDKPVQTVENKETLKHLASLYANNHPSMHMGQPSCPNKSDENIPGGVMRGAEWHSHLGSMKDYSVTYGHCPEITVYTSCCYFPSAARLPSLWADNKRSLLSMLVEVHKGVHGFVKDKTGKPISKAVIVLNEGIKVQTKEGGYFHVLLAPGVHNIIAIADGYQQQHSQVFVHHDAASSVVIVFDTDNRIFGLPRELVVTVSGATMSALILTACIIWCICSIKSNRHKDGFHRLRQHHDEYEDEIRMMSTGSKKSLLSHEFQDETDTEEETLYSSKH
Method in brief: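 hCPD was used at 2.0x10-8 M with AAFA substrate at 1.0x10-4 M, monitored at 355 nm. Buffer was 20 mM Tris-HCl pH 7.5, 100 mM NaCl, 1% DMSO, 0.05% Brij-35. Preincubation was 45 min at 37 °C. Residual activity at a range of inhibitor concentrations was measured from initial rates (30 sec reads, 15 min), in triplicate. Kiapp came from the tight-binding fit.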

[2] = target: T3, Carboxypeptidase B (Homo sapiens) (UniProt P15086); assay: Inhibition of human CPB1 at 1 nM to 1 mM using AAFA as substrate preincubated for 45 mins to 2 hrs measured at 30 sec intervals for 15 mins by UV/vis-spectrophotometry
T3 sequence (whole entry): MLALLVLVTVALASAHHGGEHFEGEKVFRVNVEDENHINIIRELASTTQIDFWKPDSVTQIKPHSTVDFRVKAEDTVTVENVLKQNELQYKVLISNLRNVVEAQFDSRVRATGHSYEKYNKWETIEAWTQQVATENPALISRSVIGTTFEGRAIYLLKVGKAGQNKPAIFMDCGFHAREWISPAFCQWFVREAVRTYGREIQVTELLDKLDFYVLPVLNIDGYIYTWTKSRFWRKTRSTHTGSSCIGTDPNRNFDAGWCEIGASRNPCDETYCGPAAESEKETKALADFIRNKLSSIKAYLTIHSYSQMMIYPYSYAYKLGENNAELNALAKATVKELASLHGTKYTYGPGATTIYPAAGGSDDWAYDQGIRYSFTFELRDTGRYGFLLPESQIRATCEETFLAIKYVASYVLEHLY
Method in brief: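 hCPB1 was used at 6.0x10-9 M with 1.0x10-4 M AAFA, read at 355 nm. After 45 min preincubation with inhibitor at 37 °C, residual activity at varied inhibitor concentrations was followed for 15 min at 30 sec intervals, in triplicate. Kiapp was fitted with the tight-binding equation.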

Row | Structure (SMILES) | Ki (Carboxypeptidase A4) | inhibition [1] | inhibition [2]
1 | CC(=O)N[C@@H](CO)C(=O)N[C@@H](C)P(=O)(O)C[C@@H](CCc1ccccc1)C(=O)O | 60.6 nM | inactive | inactive
2 | CC(=O)N[C@@H](CCCCN)C(=O)N[C@@H](C)P(=O)(O)C[C@@H](CCc1ccccc1)C(=O)O | 25.4 nM | inactive | inactive
3 | CC(=O)NCCOCCOCC(=O)N[C@@H](Cc1ccc(O)cc1)C(=O)N[C@@H](C)P(=O)(O)C[C@@H](CCc1ccccc1)C(=O)O | 3.5 nM | inactive | inactive
4 | CC(=O)N[C@@H](CC(C)C)C(=O)N[C@@H](Cc1ccccc1)P(=O)(O)C[C@@H](CCc1ccccc1)C(=O)O | 1.9 nM | inactive | inactive
5 | C[C@H](NC(=O)[C@H](Cc1ccc(O)cc1)NC(=O)COCCOCCNC(=O)CCOCCOCCOCCNC(=O)CCc1ccc(C(=C\C=C2\N(CCCCS(=O)(=O)O)c3ccc4c(S(=O)(=O)[O-])cc(S(=O)(=O)O)cc4c3C2(C)C)/C=C/C2=[N+](CCCCS(=O)(=O)O)c3ccc4c(S(=O)(=O)O)cc(S(=O)(=O)O)cc4c3C2(C)C)cc1)P(=O)(O)C[C@@H](CCc1ccccc1)C(=O)O | 5.7 nM | inactive | inactive
6 | CC(=O)N[C@@H](Cc1ccc(O)cc1)C(=O)N[C@@H](C)P(=O)(O)C[C@@H](CCc1ccccc1)C(=O)O | 2.6 nM | inactive | inactive
7 | C[C@H](NC(=O)[C@H](Cc1ccc(O)cc1)NC(=O)COCCOCCN)P(=O)(O)C[C@@H](CCc1ccccc1)C(=O)O | 5.4 nM | inactive | inactive
8 | CC(=O)N[C@@H](CCC(=O)O)C(=O)N[C@@H](C)P(=O)(O)C[C@@H](CCc1ccccc1)C(=O)O | 38.6 nM | inactive | inactive
9 | CC(=O)N[C@@H](CC(C)C)C(=O)N[C@@H](C)P(=O)(O)C[C@@H](CCc1ccccc1)C(=O)O | 3.3 nM | inactive | inactive
10 | CC(=O)N1CCC[C@H]1C(=O)N[C@@H](C)P(=O)(O)C[C@@H](CCc1ccccc1)C(=O)O | 7.5 nM | inactive | inactive
